PAD4 inh – inhibitors of human PAD4; recombinant PAD4, RCA probe fluorescence polarization; 330,000 tested, 0.41% active; AID 485272; Q9UM07; inhibition, % at 6.36 µM;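 active = percent inhibition above a cutoff equal to the mean of all tested compounds plus 3 SD, cut at about 15% in these data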
Target sequence (Q9UM07 whole entry, looked up): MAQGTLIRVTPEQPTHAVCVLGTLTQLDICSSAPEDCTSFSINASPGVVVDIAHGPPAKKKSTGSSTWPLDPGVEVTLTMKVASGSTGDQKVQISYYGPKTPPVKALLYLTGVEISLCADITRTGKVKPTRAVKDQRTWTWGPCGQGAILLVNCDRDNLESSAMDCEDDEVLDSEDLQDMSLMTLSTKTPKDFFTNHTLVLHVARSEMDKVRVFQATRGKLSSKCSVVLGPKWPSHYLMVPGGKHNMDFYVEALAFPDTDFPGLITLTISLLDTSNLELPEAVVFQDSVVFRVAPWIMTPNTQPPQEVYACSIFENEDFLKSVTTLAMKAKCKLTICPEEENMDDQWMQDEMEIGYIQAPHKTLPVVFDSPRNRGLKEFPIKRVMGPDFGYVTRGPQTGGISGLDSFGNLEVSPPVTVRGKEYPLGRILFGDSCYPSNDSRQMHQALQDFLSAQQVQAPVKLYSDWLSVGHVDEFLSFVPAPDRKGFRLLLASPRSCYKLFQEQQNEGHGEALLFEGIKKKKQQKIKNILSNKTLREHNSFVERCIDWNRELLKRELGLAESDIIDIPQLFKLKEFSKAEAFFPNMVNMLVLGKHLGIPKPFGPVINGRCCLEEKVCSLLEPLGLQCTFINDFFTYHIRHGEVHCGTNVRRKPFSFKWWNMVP
mABHD4 FP – inhibitors of mouse ABHD4; inhibition, % at 8.92 µM; 370,000 tested, 0.54% active; purified mABHD4, FP-Rh probe fluorescence polarization; Q8VD66; AID 720543;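 active = inhibition exceeding the mean over every tested compound plus 3 SD, cut at about 30% in these data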
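Assay system: Wild-type mouse ABHD4 protein | Medium: HEPES pH 7.0 buffer, 150 mM NaCl, 0.01% Pluronic F-127 | Incubation: Enzyme–compound pre-incubation 45 min, then probe 60 min, both 25 °C | Technique: Fluorescence polarization with parallel and perpendicular emission, 525/598 nm | Evaluation: % inhibition of FP-Rh probe binding versus controls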
TCR CD3 inh – human TCR-CD3 binding inhibition. 360,000 tested, 0.37% active. TAMRA-labeled TCR probe fluorescence, biochemical. inhibition, % at 9.4 µM; in the data active = inhibition above about 19%;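 also: recombinant mutant TCR 2C K166C tagged with TAMRA read by polarization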
SIAE inh – human SIAE inhibition, primary screen | 370,000 tested, 0.69% active | SIAE FP-Rh probe binding, fluorescence polarization | Q9HAT2 | inhibition, % at 9.66 µM;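 active = inhibition above a cutoff: mean of compounds within the control limits plus 3 SD of those, cut at about 17% in these data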
PRMT1 FP inh – inhibitors of human PRMT1. Q99873. recombinant PRMT1, activity-based probe fluorescence polarization. inhibition, % at 2.79 µM. 370,000 tested, 1.3% active. AID 652257;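 active = inhibition above about 21% made by adding two undisclosed values, limit read from the data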
HTRA1 inh – inhibitors of human serine peptidase HTRA1. inhibition, % at 5.96 µM. 340,000 tested, 0.5% active. recombinant HTRA1, FP-rhodamine activity-based probe, fluorescence polarization. Q92743. AID 504803; in the data active = inhibition above about 36%
PRMT1 confirm – PRMT1 (human) inhibition, FP confirmation; shares compounds with PRMT1 FP inh; recombinant His-PRMT1, activity-based probe fluorescence polarization; inhibition, % at 2.79 µM; 3,300 tested, 42% active;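 active = mean inhibition across replicates above the hit cutoff derived for the earlier primary screen, cut at about 22% in these data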
Large screens that a line does not name were inactive (follow-up assays come after a bar, where shown); ! = not active in a repeat. In the library only some 2.9% were active in any assay of this set; here they are far more common.

O=C(CC(Nc1ccc(F)cc1)C(=O)OCC(=O)c1cccs1)c1ccccc1 (stereo not given)	PRMT1 FP inh 29.4 | PRMT1 confirm inactive
CC(=NNC(=S)N1CCCCCC1)c1cccc2cccnc12	PRMT1 FP inh 26 (no result: PAD4 inh) | PRMT1 confirm inactive
COc1ccc(-c2ncn(CCc3ccccc3OC)c2CC(C)C)cc1	none (no result: PAD4 inh, HTRA1 inh)
COc1cc(/C=C2\S/C(=N/S(=O)(=O)c3ccccc3)NC2=O)c([N+](=O)[O-])cc1OC	PRMT1 FP inh 30 | PRMT1 confirm inactive
CCC1(c2ccccc2)NC(=O)N(CC(=O)Nc2ccc(OC)nc2)C1=O (stereo not given)	PRMT1 FP inh 58 | PRMT1 confirm 55
N#CCc1c(C#N)c(N)nc(N2CCCC(O)C2)c1C#N (stereo not given)	PRMT1 FP inh 31 | PRMT1 confirm inactive
Cc1ccc(NC(=O)c2nc(S(=O)(=O)Cc3ccccc3)ncc2Cl)cc1	PRMT1 FP inh 38 | PRMT1 confirm 23
COc1ccc(-c2noc(C3CCCN(C(=O)N[C@@H]4C[C@H]4c4ccccc4)C3)n2)cc1 (stereo not given in full)	none (no result: PAD4 inh, TCR CD3 inh, HTRA1 inh)
CN1CCC2(CC1)C1CN(C)CC=C1C(C#N)=C(N)C2(C#N)C#N (stereo not given)	PRMT1 FP inh 40 | PRMT1 confirm 22!
COCCCNC(=O)C[C@@H]1C(=O)N(CCc2ccc(Cl)cc2)C2=CCCCC[C@]21C(=O)OC	none (no result: PAD4 inh, TCR CD3 inh, HTRA1 inh)
Nn1c(SCc2cn3cc(Cl)ccc3n2)nnc1-c1ccncc1	PRMT1 FP inh 25 | PRMT1 confirm 40
O=C(O)c1ccc(N2C(=O)CC(N3CCC(c4nc5ccccc5[nH]4)CC3)C2=O)cc1 (stereo not given)	none
O=C(CSc1nnc(-c2ccccc2)n1-c1ccc(Cl)cc1)Nc1ccccc1-c1ccccc1	none (no result: PAD4 inh, TCR CD3 inh, HTRA1 inh)
Cc1ccc(-c2cc(C(=O)O)c3cc(Br)ccc3n2)o1	PRMT1 FP inh 77 | PRMT1 confirm 81
Nc1nc(O)c(N=Nc2ccc(S(N)(=O)=O)cc2)c(=O)[nH]1	none (no result: PAD4 inh, HTRA1 inh)
COc1ccc2c3c([nH]c2c1)[C@]1(CCNC=O)Nc2ccccc2C1=NCC3	none (no result: PAD4 inh, TCR CD3 inh, HTRA1 inh)
COc1ccc(NC(=S)c2ccc(N(C)C)cc2)cc1	none
COCCNC(=O)C[C@H]1CC[C@H]2[C@@H](COc3ccc(NC(=O)Nc4cccc(F)c4)cc3C(=O)N2C)O1	none (no result: PAD4 inh, TCR CD3 inh, HTRA1 inh)
O=C(O)C(Cc1ccccc1)N1C(=O)/C(=C/c2cccnc2)SC1=S (stereo not given)	PRMT1 FP inh 26 | PRMT1 confirm inactive
Cc1cc(Sc2ccc([N+](=O)[O-])cn2)ccc1Br	none
CCOc1cc(/C=C2\SC(=S)N(C(C(=O)O)c3ccccc3)C2=O)ccc1O (stereo not given)	PRMT1 FP inh 25 | PRMT1 confirm inactive
CN1CC=C2C(C#N)=C(N)C(C#N)(C#N)[C@H](c3cccs3)[C@H]2C1	none (no result: mABHD4 FP, TCR CD3 inh, SIAE inh, PRMT1 FP inh)
Cc1ccc(-c2cc(C(=O)NCc3ccco3)c3ccccc3n2)o1	PRMT1 FP inh 48 | PRMT1 confirm inactive
Cc1cc(C)c(NC(=O)/C=C\C(=O)O)c(Cl)c1	PRMT1 FP inh 28 | PRMT1 confirm inactive
COC(=O)C1CN(C2CCCC2)CCS(=O)(=O)N1Cc1cn(Cc2ccccc2)nn1 (stereo not given)	none (no result: PAD4 inh, TCR CD3 inh, HTRA1 inh)
CCCC(=O)NC(c1cccc([N+](=O)[O-])c1)c1ccc2cccnc2c1O (stereo not given)	none (no result: PAD4 inh)
Brc1ccc2nc(-c3ccco3)c(Cc3ccsc3)n2c1	PRMT1 FP inh 36 (no result: PAD4 inh, HTRA1 inh) | PRMT1 confirm 34
O=C1OC(c2ccccc2)=N/C1=C\C=C\c1ccco1	PRMT1 FP inh 26.2 | PRMT1 confirm inactive
CN(C(=O)[C@@H]1CC=C[C@@H]2CCN(C3CCCCC3)C(=O)[C@@H]21)c1ccccc1	none (no result: PAD4 inh, TCR CD3 inh, HTRA1 inh)
C[C@H]1[C@@H](C(=O)N2CCCC2)Cc2nc3ccccc3nc2C[C@@H]1c1ccccc1	none (no result: PAD4 inh, TCR CD3 inh, HTRA1 inh)
O=C(c1ccc(-c2ccc([N+](=O)[O-])cc2)o1)N1CCCCCCC1	PRMT1 FP inh 30.7 | PRMT1 confirm inactive
COc1ccc(S(=O)(=O)/N=C2/NC(=O)/C(=C\c3ccco3)S2)cc1	PRMT1 FP inh 30 | PRMT1 confirm inactive
CCOC(=O)C1=C(C)Nc2nc(=S)[nH]n2C1c1ccc(Cl)cc1 (stereo not given)	PRMT1 FP inh 29 (no result: PAD4 inh) | PRMT1 confirm 25
Cc1ccc(NC(=O)C2=NNC(=O)CC2)cc1S(=O)(=O)Nc1ccc(SC(F)F)cc1	PRMT1 FP inh 27 | PRMT1 confirm inactive
CCOC(=O)C1=C(CSc2nc(CC)c(C)cc2C#N)OC(N)=C(C#N)C1c1ccccc1 (stereo not given)	PRMT1 FP inh 28 | PRMT1 confirm inactive
O=C(CSc1nc2cc(S(=O)(=O)N3CCOCC3)ccc2o1)Nc1c(F)cccc1F	PRMT1 FP inh 54 | PRMT1 confirm 47
CCOC(=O)C1CSc2[nH]c(=O)sc2C1c1ccccc1 (stereo not given)	PRMT1 FP inh 31 | PRMT1 confirm inactive
CC[C@@H](CCCCCCCn1ccc2ccccc21)CCC(=O)N(c1ccccc1)c1ccccc1	none (no result: PAD4 inh, TCR CD3 inh, HTRA1 inh)
Cc1ccc(NS(=O)(=O)c2cc(NC(=O)c3ccc4c(c3)NC(=O)CS4)ccc2C)c(C)c1	PRMT1 FP inh 34 | PRMT1 confirm 23
O=C(Nc1ccc(Cl)cc1)C1CCCN1S(=O)(=O)c1cccc2cccnc12 (stereo not given)	none (no result: PAD4 inh, TCR CD3 inh, HTRA1 inh)
CCCCc1c(-c2ccccc2OC)ncn1Cc1cc(F)ccc1F	none (no result: PAD4 inh, HTRA1 inh)
O=C(c1ccc2c3c(cccc13)CC2)C1CCCN(Cc2cccnc2)C1 (stereo not given)	none
CCN(CC(=O)NCc1cccs1)CC(=O)Nc1cccc(S(N)(=O)=O)c1	PRMT1 FP inh 44 | PRMT1 confirm inactive
CC1(C)Cc2c(c(N3CCOCC3)nc3sc(C(=O)Nc4ccccc4)c(N)c23)CO1	PRMT1 FP inh 27 | PRMT1 confirm 23
O=C1CC(N2CCC(c3nc4ccccc4[nH]3)CC2)C(=O)N1Cc1ccccc1 (stereo not given)	PRMT1 FP inh 33 | PRMT1 confirm inactive
C[C@H]1[C@@H](N(C)Cc2cccs2)CC[C@@]23CCCN2C(=O)CCC[C@@H]13	none (no result: PAD4 inh, TCR CD3 inh, HTRA1 inh)
COc1ccc(-c2cc(C(=O)N(C3CCCCC3)C3CCCCC3)no2)cc1	none (no result: PAD4 inh, TCR CD3 inh, HTRA1 inh)
CCC(C)NC(=O)C1CCN(S(=O)(=O)c2ccc3[nH]c(=O)oc3c2)CC1 (stereo not given)	none (no result: PAD4 inh, TCR CD3 inh, HTRA1 inh)
Cc1ccc(/C=C2\CCCC3=C2NC(=S)NC3c2ccc(C)cc2)cc1 (stereo not given)	PRMT1 FP inh 45 | PRMT1 confirm 35
COC(=O)C1=C(C)N(Cc2cccc(C(F)(F)F)c2)C(=NCC2CC2)NC1c1cccc(C(F)(F)F)c1 (stereo not given)	none (no result: PAD4 inh, HTRA1 inh)
O=[N+]([O-])c1ccc(C=Nc2ccccc2)cc1	none (no result: PAD4 inh, HTRA1 inh)
Cc1ccc(OC(=S)Nc2ccc(F)cc2)cc1	none
CC(=O)N1CCN(C(=O)c2ccc(S(=O)(=O)Nc3ccccc3C)cc2)CC1	none
COc1ccc2c(c1)-c1ccccc1S(=O)(=O)N(C)C2	PRMT1 FP inh 30 | PRMT1 confirm inactive
COc1cc(CNCc2ccncc2)cc(Br)c1OCc1ccccc1F	none
Nn1cnnc1N/N=C/c1cccc(Cl)c1Cl	none (no result: PAD4 inh)
COC(=O)[C@]12C[C@H](CC(=O)NCc3cccc(C(F)(F)F)c3)C(=O)N(Cc3cccc4ccccc34)C1=C[C@H](C1CCCC1)O[C@@H]2C	none (no result: PAD4 inh, TCR CD3 inh, HTRA1 inh)
COC(=O)[C@]12C[C@H](CC(=O)N3CCCC3)C(=O)N(Cc3ccccc3)C1=C[C@H](C1CCCC1)O[C@@H]2C	none (no result: PAD4 inh, HTRA1 inh)
O=C1CCCC2=C1[C@@]1(O[C@H]3C=CC=CN23)C(=O)N(c2ccccc2)c2ccccc21	none (no result: PAD4 inh, HTRA1 inh)
O=C(CSc1nccc(=O)[nH]1)Nc1ccc(S(=O)(=O)N2CCOCC2)cc1	PRMT1 FP inh 49 | PRMT1 confirm inactive
CC(c1ccc(NC(=O)OC(C)(C)C)cc1)c1cn(C)c2ccccc12 (stereo not given)	none (no result: PAD4 inh, TCR CD3 inh, HTRA1 inh)

Screening data (PubChem)
